How the values were obtained:
[1] = test system: Kidney; assay: Drug uptake in Wistar rat kidney slice at 10 nM at pH 7.4 at 37 degC after 1 min relative to control in presence of ipratropium; format: ADME, tissue-based; conditions: pH 7.4, 1 min, 0.01 µM
How it was run: (§1)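 Rat kidney slices incubated with [3H]ipratropium or [3H]tiotropium (10 nM) for 1 min at 37°C and pH 7.4. Each inhibitor given at 1 mM. Adhering water estimated from [14C]inulin uptake. Uptake expressed as percent of control without inhibitor. Mean ± SEM of 4 slices; significance by Student's t-test, p<0.05.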

[2] = test system: Kidney; assay: Drug uptake in Wistar rat kidney slice at 10 nM at pH 7.4 at 37 degC after 1 min relative to control in presence of 1 mM quinidine; format: ADME, tissue-based; set-up: interact cpd dose 1 mM; conditions: pH 7.4, 1 min, 0.01 µM; how it was run: as §1
[3] = molecular target: T1, OCT2 (SLC22A2) (Homo sapiens, UniProt O15244); assay: Drug uptake in human Oct2 expressed HEK293 cells at 10 nM at pH 7.4 at 37 degC after 1 min relative to mock cells; format: ADME, cell-based; conditions: HEK293 cells expressing human Oct2, pH 7.4, read-out: FC
T1 sequence (O15244 whole entry): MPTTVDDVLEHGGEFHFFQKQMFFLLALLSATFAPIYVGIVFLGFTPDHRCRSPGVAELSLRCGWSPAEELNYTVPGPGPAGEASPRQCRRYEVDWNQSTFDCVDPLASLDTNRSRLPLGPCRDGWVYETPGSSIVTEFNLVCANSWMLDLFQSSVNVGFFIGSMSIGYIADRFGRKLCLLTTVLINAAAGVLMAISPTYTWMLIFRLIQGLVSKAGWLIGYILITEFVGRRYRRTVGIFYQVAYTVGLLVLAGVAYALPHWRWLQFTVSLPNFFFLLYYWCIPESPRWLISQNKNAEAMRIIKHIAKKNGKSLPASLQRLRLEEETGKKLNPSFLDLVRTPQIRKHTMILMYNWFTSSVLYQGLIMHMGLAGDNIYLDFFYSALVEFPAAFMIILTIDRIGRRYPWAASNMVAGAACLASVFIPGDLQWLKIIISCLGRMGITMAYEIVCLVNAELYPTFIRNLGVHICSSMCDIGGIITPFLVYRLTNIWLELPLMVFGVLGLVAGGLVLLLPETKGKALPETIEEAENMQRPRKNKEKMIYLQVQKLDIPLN
How it was run: (§2)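 Transfected HEK293 cells (antibiotic-selected; DMEM with 10% FBS) plated at 1 × 10^5 cells/cm2 and used after 2 days. Uptake of [3H]ipratropium or [3H]tiotropium (10 nM) for 1 min at pH 7.4, 37°C, in HEPES-buffered saline. Cells washed ice-cold, lysed in Triton X-100, counted by scintillation, normalised to protein. Uptake compared with vector-only Mock cells. n = 4.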

[4] = test system: Kidney; assay: Drug uptake in Wistar rat kidney slice at 10 nM at pH 7.4 at 37 degC after 1 min relative to control in presence of 1 mM PAH; format: ADME, tissue-based; set-up: interact cpd dose 1 mM; conditions: pH 7.4, 1 min, 0.01 µM; how it was run: as §1
[5] = molecular target: T2, Oct2 (Slc22a2) (Rattus norvegicus, UniProt Q9R0W2); assay: Drug uptake in rat Oct2 expressed HEK293 cells at 10 nM at pH 7.4 at 37 degC after 1 min relative to mock cells; format: ADME, cell-based; conditions: HEK293 cells expressing rat Oct2, pH 7.4, read-out: FC; how it was run: as §2
T2 sequence (Q9R0W2 whole entry): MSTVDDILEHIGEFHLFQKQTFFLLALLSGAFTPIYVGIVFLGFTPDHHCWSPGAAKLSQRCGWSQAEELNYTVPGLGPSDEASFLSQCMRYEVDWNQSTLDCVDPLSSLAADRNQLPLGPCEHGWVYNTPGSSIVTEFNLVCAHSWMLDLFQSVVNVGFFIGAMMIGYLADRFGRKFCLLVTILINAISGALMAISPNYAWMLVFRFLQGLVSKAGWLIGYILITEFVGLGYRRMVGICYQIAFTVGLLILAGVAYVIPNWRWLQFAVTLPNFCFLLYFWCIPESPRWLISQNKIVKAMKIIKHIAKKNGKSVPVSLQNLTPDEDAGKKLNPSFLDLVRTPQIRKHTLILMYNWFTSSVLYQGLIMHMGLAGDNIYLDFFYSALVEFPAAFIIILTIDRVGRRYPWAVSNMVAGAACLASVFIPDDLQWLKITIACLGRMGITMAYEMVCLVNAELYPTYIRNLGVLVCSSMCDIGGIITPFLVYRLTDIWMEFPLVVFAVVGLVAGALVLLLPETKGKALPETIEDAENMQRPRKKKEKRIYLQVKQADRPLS

[6] = test system: Kidney; assay: Drug uptake in Wistar rat kidney slice at 10 nM at pH 7.4 at 37 degC after 1 min relative to control in presence of 1 mM imipramine; format: ADME, tissue-based; set-up: interact cpd dose 1 mM; conditions: pH 7.4, 1 min, 0.01 µM; how it was run: as §1
[7] = molecular target: T3, Oct1 (Slc22a1) (Rattus norvegicus, UniProt Q63089); assay: Drug uptake in rat Oct1 expressed HEK293 cells at 10 nM at pH 7.4 at 37 degC after 1 min relative to mock cells; format: ADME, cell-based; conditions: HEK293 cells expressing rat Oct1, pH 7.4, read-out: FC; how it was run: as §2
T3 sequence (Q63089 whole entry): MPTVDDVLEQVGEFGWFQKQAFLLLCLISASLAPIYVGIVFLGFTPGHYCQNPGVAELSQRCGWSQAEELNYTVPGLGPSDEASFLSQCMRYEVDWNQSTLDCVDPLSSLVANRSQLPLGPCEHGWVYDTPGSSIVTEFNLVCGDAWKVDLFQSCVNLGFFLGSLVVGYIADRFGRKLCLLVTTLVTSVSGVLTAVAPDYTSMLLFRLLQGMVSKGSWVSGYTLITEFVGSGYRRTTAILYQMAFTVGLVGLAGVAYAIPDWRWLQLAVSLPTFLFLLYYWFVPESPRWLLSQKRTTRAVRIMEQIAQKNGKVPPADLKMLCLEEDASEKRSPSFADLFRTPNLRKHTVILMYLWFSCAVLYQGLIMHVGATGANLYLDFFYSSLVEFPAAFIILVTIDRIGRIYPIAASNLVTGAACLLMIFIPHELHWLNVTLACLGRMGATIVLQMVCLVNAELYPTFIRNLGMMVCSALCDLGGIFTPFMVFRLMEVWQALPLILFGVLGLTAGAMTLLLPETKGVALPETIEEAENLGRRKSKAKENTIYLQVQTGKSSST

[8] = test system: Kidney; assay: Drug uptake in Wistar rat kidney slice at 10 nM at pH 7.4 at 37 degC after 1 min relative to control in presence of 1 mM TEA+; format: ADME, tissue-based; set-up: interact cpd dose 1 mM; conditions: pH 7.4, 1 min, 0.01 µM; how it was run: as §1
[9] = test system: Kidney; assay: Drug uptake in Wistar rat kidney slice at 10 nM at pH 7.4 at 37 degC after 1 min relative to control in presence 1 mM MPP+; format: ADME, tissue-based; set-up: interact cpd dose 1 mM; conditions: pH 7.4, 1 min, 0.01 µM; how it was run: as §1
[10] = test system: Kidney; assay: Drug uptake in Wistar rat kidney slice at 10 nM at pH 7.4 at 37 degC after 1 min relative to control in presence of 1 mM cimetidine; format: ADME, tissue-based; set-up: interact cpd dose 1 mM; conditions: pH 7.4, 1 min, 0.01 µM; how it was run: as §1
[11] = test system: Kidney; assay: Drug uptake in Wistar rat kidney slice at 10 nM at pH 7.4 at 37 degC after 1 min; format: ADME, tissue-based; conditions: pH 7.4, 1 min, 0.01 µM; how it was run: as §1
[12] = test system: Kidney; assay: Drug uptake in Wistar rat kidney slice at 10 nM at pH 7.4 at 37 degC after 1 min relative to control in presence of 1 mM estrone 3-sulfate; format: ADME, tissue-based; set-up: interact cpd dose 1 mM; conditions: pH 7.4, 1 min, 0.01 µM; how it was run: as §1
[13] = molecular target: T4, Solute carrier family 22 member 2 (Rattus norvegicus, UniProt Q9R0W2); assay: Binding affinity to rat Oct2 assessed as transporter-mediated drug uptake; format: ADME
T4 sequence (Q9R0W2 whole entry): T2 sequence (Q9R0W2 whole entry)
How it was run: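 [3H]ipratropium (10 nM) uptake into HEK293/rOct2 cells over 30 sec at pH 7.4, 37°C, in HEPES-buffered saline transport buffer. Mock-cell uptake subtracted to give transporter-mediated uptake. Cells lysed in Triton X-100, counted by liquid scintillation, normalised to protein. Km and Vmax from non-linear least-squares fit to Michaelis-Menten equation. n = 4, mean ± SEM.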

[14] = substrate: NCCc1ccc(O)c(O)c1; assay: cells, lysate or membranes named

`C[N+]1(C)[C@@H]2C[C@@H](OC(=O)C(O)(c3cccs3)c3cccs3)C[C@@H]1[C@H]1O[C@H]12.[Br-]` gave a Drug uptake [1] of 25.6%, a Drug uptake [2] of 34.9% and an uptake ratio at 1 min, 0.01 µM [3] of 8.5. The Drug uptake [4] was 97.4%, the uptake ratio at 1 min, 0.01 µM [5] was 3 and the Drug uptake [6] was 36.7%. It also gave an uptake ratio at 1 min, 0.01 µM [7] of 8.4, a Drug uptake [8] of 67.3% and a Drug uptake [9] of 39.8%. The Drug uptake [10] was 54.5%, the Drug uptake [11] was 100% and the Drug uptake [12] was 104%.

`C[n+]1ccc(-c2ccccc2)cc1` showed a Km [13] of 17 µM.

B1: Solute carrier family 22 member 2 (Rattus norvegicus) (protein)
chain: T2 sequence (Q9R0W2 whole entry)
B1 was tested, and the Km [14] was 650 µM.

Source: ChEMBL document CHEMBL3525939, “Organic cation transporter-mediated renal secretion of ipratropium and tiotropium in rats and humans” (Drug Metab Dispos, 2011)
